{"source": "ChEMBL document CHEMBL1641472", "about": "“Discovery of novel phenylpyridone derivatives as potent and selective MCH1R antagonists” (Bioorg Med Chem, 2011)", "key": {"[1]": {"experiment": "Drug level in Sprague-Dawley rat plasma at 10 mg/kg, po after 2 hrs", "type": "ADME, organism-based", "design": "dose 10 mg/kg, route oral", "conditions": "read-out: Drug uptake"}, "Brain": {"system": "Brain", "experiment": "Drug level in Sprague-Dawley rat brain measured per gram of tissue at 10 mg/kg, po after 2 hrs", "type": "ADME, organism-based", "design": "dose 10 mg/kg, route oral", "conditions": "in vivo"}, "[2]": {"experiment": "Ratio of drug level in brain to plasma in Sprague-Dawley rat plasma at 10 mg/kg, po after 2 hrs", "type": "ADME, organism-based", "design": "dose 10 mg/kg, route oral"}, "[3]": {"target": "T1, Melanin-concentrating hormone receptor 1 (Homo sapiens, UniProt Q99705)", "T1 sequence (Q99705 whole entry)": "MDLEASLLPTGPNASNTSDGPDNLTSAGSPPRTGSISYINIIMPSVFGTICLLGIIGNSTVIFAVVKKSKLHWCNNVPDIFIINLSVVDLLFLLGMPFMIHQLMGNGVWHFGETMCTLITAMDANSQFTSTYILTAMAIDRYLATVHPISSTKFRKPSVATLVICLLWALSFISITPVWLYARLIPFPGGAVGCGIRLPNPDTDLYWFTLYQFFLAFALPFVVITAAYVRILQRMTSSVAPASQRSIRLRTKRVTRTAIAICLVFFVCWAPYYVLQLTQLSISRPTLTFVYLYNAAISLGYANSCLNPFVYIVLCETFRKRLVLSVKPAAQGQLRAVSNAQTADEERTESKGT", "experiment": "Antagonist activity at human MCHR1 expressed in CHO cells assessed as inhibition of MCH-induced intracellular calcium release by FLIPR assay", "type": "functional, cell-based", "outline": "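Agonist-induced intracellular calcium release measured by FLIPR in CHO cells stably expressing human MCH1R; antagonism taken as inhibition of the MCH-evoked signal.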"}, "[4]": {"target": "T1, Melanin-concentrating hormone receptor 1", "experiment": "Displacement of [125I]MCH from human MCHR1 expressed in CHO cells by competition binding assay", "type": "cell-based", "outline": "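Competition binding against [¹²⁵I]-MCH radioligand on membranes from CHO cells expressing human MCH1R; IC50 values are means of two experiments.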"}, "[5]": {"target": "Voltage-gated inwardly rectifying potassium channel KCNH2 (Homo sapiens, UniProt Q12809)", "sequence (Q12809 whole entry)": "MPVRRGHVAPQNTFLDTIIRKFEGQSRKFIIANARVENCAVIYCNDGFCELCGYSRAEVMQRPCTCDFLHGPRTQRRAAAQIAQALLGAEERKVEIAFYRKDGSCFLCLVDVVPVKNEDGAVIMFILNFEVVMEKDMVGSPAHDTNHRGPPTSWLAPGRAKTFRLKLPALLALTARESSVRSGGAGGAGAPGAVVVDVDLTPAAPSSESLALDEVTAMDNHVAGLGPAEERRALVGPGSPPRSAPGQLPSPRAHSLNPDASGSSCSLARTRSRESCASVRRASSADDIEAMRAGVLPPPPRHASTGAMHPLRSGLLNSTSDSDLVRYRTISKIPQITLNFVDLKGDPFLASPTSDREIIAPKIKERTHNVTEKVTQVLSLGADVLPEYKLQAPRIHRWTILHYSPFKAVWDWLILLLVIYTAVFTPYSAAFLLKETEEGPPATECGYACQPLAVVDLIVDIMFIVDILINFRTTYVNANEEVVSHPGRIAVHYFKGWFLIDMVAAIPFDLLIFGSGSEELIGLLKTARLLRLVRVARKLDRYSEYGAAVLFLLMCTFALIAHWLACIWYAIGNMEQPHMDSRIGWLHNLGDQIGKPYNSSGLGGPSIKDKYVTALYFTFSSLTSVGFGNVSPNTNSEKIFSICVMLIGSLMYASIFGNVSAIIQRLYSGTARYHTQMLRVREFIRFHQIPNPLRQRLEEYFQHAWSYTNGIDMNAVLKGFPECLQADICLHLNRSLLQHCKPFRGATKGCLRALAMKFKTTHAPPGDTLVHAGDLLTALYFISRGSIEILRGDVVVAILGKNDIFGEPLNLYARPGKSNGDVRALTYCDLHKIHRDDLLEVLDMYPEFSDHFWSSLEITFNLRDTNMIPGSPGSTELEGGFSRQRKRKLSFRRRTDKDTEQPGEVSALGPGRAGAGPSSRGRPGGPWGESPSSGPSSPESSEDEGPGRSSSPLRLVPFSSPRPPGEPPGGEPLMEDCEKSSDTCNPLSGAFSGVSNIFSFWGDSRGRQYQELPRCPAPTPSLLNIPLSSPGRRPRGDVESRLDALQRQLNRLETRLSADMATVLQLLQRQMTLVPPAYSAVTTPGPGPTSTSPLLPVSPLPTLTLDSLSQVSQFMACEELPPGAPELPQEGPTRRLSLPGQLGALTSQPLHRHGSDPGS", "experiment": "Displacement of [35S]N-[(4R)-10-[(2R)-6-cyano-1,2,3,4-tetrahydro-2-naphthyl]-3,4-dihydro-4-hydroxyspiro[2H-1-benzopyran-2,40-piperidin]-6-yl]methanesulfonamide from human ERG expressed in HEK293 cells"}, "Mus musculus [6]": {"system": "Mus musculus", "experiment": "Suppression of spontaneous food intake in diet-induced obese C57BL/6 mouse model at 30 mg/kg, po after 24 hrs", "type": "functional", "outline": "(§1)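 Established DIO mice on high-fat diet given a single oral dose (3, 10, 30 mg/kg) 1–2 h before dark onset, after recording daily intake and body weight; food intake measured 24 h post-dose versus vehicle group.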"}, "Mus musculus [7]": {"system": "Mus musculus", "experiment": "Antiobese effect in diet-induced obese C57BL/6 mouse model assessed as loss of body weight at 3 mg/kg, po QD for 1.5 months", "type": "functional", "outline": "(§2)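 Established high-fat-fed DIO mice dosed orally once daily at 3, 10 or 30 mg/kg for 1.5 months, each dose given 1–2 h before dark period after daily food intake and body weight recording; body weight change at end of treatment versus vehicle controls, mean ± SEM.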"}, "Mus musculus [8]": {"system": "Mus musculus", "experiment": "Suppression of spontaneous food intake in diet-induced obese C57BL/6 mouse model at 3 mg/kg, po after 24 hrs", "type": "functional", "outline": "as §1"}, "Mus musculus [9]": {"system": "Mus musculus", "experiment": "Antiobese effect in diet-induced obese C57BL/6 mouse model assessed as loss of body weight at 30 mg/kg, po QD for 1.5 months", "type": "functional", "outline": "as §2"}, "[10]": {"experiment": "Drug level in Sprague-Dawley rat cerebrospinal fluid at 10 mg/kg, po after 2 hrs", "type": "ADME, organism-based", "design": "dose 10 mg/kg, route oral", "conditions": "read-out: Drug uptake"}, "Mus musculus [11]": {"system": "Mus musculus", "experiment": "Suppression of spontaneous food intake in diet-induced obese C57BL/6 mouse model treated orally chronic administration QD for 1.5 months after 24 hrs", "type": "functional, organism-based"}, "Mus musculus [12]": {"system": "Mus musculus", "experiment": "Antiobese effect in diet-induced obese C57BL/6 mouse model assessed as loss of body weight at 10 mg/kg, po QD for 1.5 months", "type": "functional", "outline": "as §2"}, "Mus musculus [13]": {"system": "Mus musculus", "experiment": "Suppression of spontaneous food intake in diet-induced obese C57BL/6 mouse model at 10 mg/kg, po after 24 hrs", "type": "functional", "outline": "as §1"}, "Mus musculus [14]": {"system": "Mus musculus", "experiment": "Suppression of spontaneous food intake in diet-induced obese C57BL/6 mouse model treated orally after 24 hrs", "type": "functional, organism-based", "outline": "as §1"}}, "note": "The source made the active and inactive calls. No cut-off for these calls is given here.", "data": [{"smiles": "O=c1cc(OCc2ccccc2)ccn1-c1ccc(OCCN2CCCCC2)cc1", "values": [{"measurement": "concentration at 2 h", "setting": "[1]", "value": 200, "unit": "nM"}, {"measurement": "Drug uptake", "setting": "Brain", "value": 0.76, "unit": "nmol/g"}, {"measurement": "Kp at 2 h", "setting": "[2]", "value": 3.8}, {"measurement": "IC50", "setting": "[3]", "value": 19, "unit": "nM"}]}, {"smiles": "CC(C)N(CCOc1ccc(-n2ccc(OCc3ccccc3)cc2=O)cc1)C(C)C", "values": [{"measurement": "IC50", "setting": "[3]", "value": 22, "unit": "nM"}, {"measurement": "IC50", "setting": "[4]", "value": 5.1, "unit": "nM"}]}, {"smiles": "O=c1cc(OCc2cccc(F)c2)ccn1-c1ccc(OCCN2CCCC2)cc1", "values": [{"measurement": "IC50", "setting": "[3]", "value": 22, "unit": "nM"}, {"measurement": "IC50", "setting": "[4]", "value": 5.9, "unit": "nM"}]}, {"smiles": "O=c1cc(OCc2ccccc2)ccn1-c1ccc(OCCN2CCOCC2)cc1", "values": [{"measurement": "IC50", "setting": "[3]", "value": 34, "unit": "nM"}, {"measurement": "IC50", "setting": "[4]", "value": 24, "unit": "nM"}, {"measurement": "IC50", "setting": "[5]", "value": "> 10", "unit": "µM"}]}, {"smiles": "CN(C)CC1CCc2cc(NC(=O)c3ccc(-c4ccc(F)cc4)cc3)ccc2C1", "note": "(stereo not given)", "values": [{"measurement": "Activity", "setting": "Mus musculus [6]", "value": "Active"}]}, {"smiles": "COc1ccc(COc2ccn(-c3ccc(OCCN4CCCC4)cc3)c(=O)c2)cc1", "values": [{"measurement": "IC50", "setting": "[3]", "value": 11, "unit": "nM"}]}, {"smiles": "CC(CN(C)C)Oc1ccc(-n2ccc(OCc3ccccc3)cc2=O)cc1", "note": "(stereo not given)", "values": [{"measurement": "IC50", "setting": "[4]", "value": 51, "unit": "nM"}]}, {"smiles": "CN1CCC(Oc2ccc(-n3ccc(OCc4ccccc4)cc3=O)cc2)C1", "note": "(stereo not given)", "values": [{"measurement": "IC50", "setting": "[4]", "value": 18, "unit": "nM"}, {"measurement": "IC50", "setting": "[5]", "value": "> 10", "unit": "µM"}]}, {"smiles": "O=c1cc(OCCc2ccc(F)cc2)ccn1-c1ccc(OCCN2CCCC2)cc1", "values": [{"measurement": "IC50", "setting": "[4]", "value": 650, "unit": "nM"}]}, {"smiles": "O=c1cc(OCc2ccc(F)cc2)ccn1-c1ccc(OCCN2CCCC2)cc1", "values": [{"measurement": "concentration at 2 h", "setting": "[1]", "value": 1000, "unit": "nM"}, {"measurement": "Drug uptake", "setting": "Brain", "value": 2.4, "unit": "nmol/g"}, {"measurement": "Activity", "setting": "Mus musculus [7]", "value": 4, "unit": "%"}, {"measurement": "Activity", "setting": "Mus musculus [8]", "value": 6, "unit": "%"}, {"measurement": "Kp at 2 h", "setting": "[2]", "value": 2.4}, {"measurement": "Activity", "setting": "Mus musculus [9]", "value": 21, "unit": "%"}, {"measurement": "concentration at 2 h", "setting": "[10]", "value": 55, "unit": "nM"}, {"measurement": "IC50", "setting": "[3]", "value": 23, "unit": "nM"}, {"measurement": "Activity", "setting": "Mus musculus [11]", "value": "Dose-dependent effect"}, {"measurement": "Activity", "setting": "Mus musculus [6]", "value": 19, "unit": "%"}, {"measurement": "Activity", "setting": "Mus musculus [12]", "value": 11, "unit": "%"}, {"measurement": "Activity", "setting": "Mus musculus [13]", "value": 13, "unit": "%"}, {"measurement": "Activity", "setting": "Mus musculus [14]", "value": "Dose-dependent effect"}]}, {"smiles": "O=c1cc(-c2ccc(F)cc2)ccn1-c1ccc(OCCN2CCCCC2)cc1", "values": [{"measurement": "IC50", "setting": "[4]", "value": "> 1000", "unit": "nM"}]}, {"smiles": "CCN(CC)CCN(C(=O)OC)c1ccc(-n2ccc(OCc3ccccc3)cc2=O)cc1", "values": [{"measurement": "IC50", "setting": "[4]", "value": "> 1000", "unit": "nM"}]}, {"smiles": "CN1CCCCC1COc1ccc(-n2ccc(OCc3ccccc3)cc2=O)cc1", "note": "(stereo not given)", "values": [{"measurement": "IC50", "setting": "[4]", "value": 18, "unit": "nM"}]}, {"smiles": "O=c1cc(OCc2ccc(C(F)(F)F)cc2)ccn1-c1ccc(OCCN2CCCC2)cc1", "values": [{"measurement": "IC50", "setting": "[3]", "value": 49, "unit": "nM"}, {"measurement": "IC50", "setting": "[4]", "value": 6.7, "unit": "nM"}]}, {"smiles": "O=c1cc(OCc2ccc(-c3ccccc3)cc2)ccn1-c1ccc(OCCN2CCCC2)cc1", "values": [{"measurement": "IC50", "setting": "[4]", "value": 640, "unit": "nM"}]}, {"smiles": "O=c1cc(OCCOc2ccc(F)cc2)ccn1-c1ccc(OCCN2CCCC2)cc1", "values": [{"measurement": "IC50", "setting": "[4]", "value": 150, "unit": "nM"}]}, {"smiles": "CN(C)CCOc1ccc(-n2ccc(OCc3ccccc3)cc2=O)cc1", "values": [{"measurement": "IC50", "setting": "[3]", "value": 18, "unit": "nM"}, {"measurement": "IC50", "setting": "[5]", "value": "> 10", "unit": "µM"}]}, {"smiles": "CCN(CC)CCOc1ccc(-n2ccc(OCc3ccccc3)cc2=O)cc1", "values": [{"measurement": "IC50", "setting": "[3]", "value": 24, "unit": "nM"}, {"measurement": "IC50", "setting": "[4]", "value": 6.6, "unit": "nM"}, {"measurement": "IC50", "setting": "[5]", "value": 9.8, "unit": "µM"}]}, {"smiles": "CCN(CC)CCN(C)c1ccc(-n2ccc(OCc3ccccc3)cc2=O)cc1", "values": [{"measurement": "IC50", "setting": "[4]", "value": 16, "unit": "nM"}, {"measurement": "IC50", "setting": "[5]", "value": 1.7, "unit": "µM"}]}, {"smiles": "O=c1cc(OCc2ccc(Cl)cc2)ccn1-c1ccc(OCCN2CCCC2)cc1", "values": [{"measurement": "concentration at 2 h", "setting": "[1]", "value": 470, "unit": "nM"}, {"measurement": "Drug uptake", "setting": "Brain", "value": 1.67, "unit": "nmol/g"}, {"measurement": "Kp at 2 h", "setting": "[2]", "value": 3.6}, {"measurement": "concentration at 2 h", "setting": "[10]", "value": 10, "unit": "nM"}, {"measurement": "IC50", "setting": "[3]", "value": 17, "unit": "nM"}, {"measurement": "IC50", "setting": "[4]", "value": 1.4, "unit": "nM"}]}, {"smiles": "CN(C)CC(C)(C)Oc1ccc(-n2ccc(OCc3ccccc3)cc2=O)cc1", "values": [{"measurement": "IC50", "setting": "[4]", "value": 180, "unit": "nM"}]}, {"smiles": "O=c1cc(OCc2ccccc2F)ccn1-c1ccc(OCCN2CCCC2)cc1", "values": [{"measurement": "IC50", "setting": "[3]", "value": 30, "unit": "nM"}, {"measurement": "IC50", "setting": "[4]", "value": 8.7, "unit": "nM"}, {"measurement": "IC50", "setting": "[5]", "value": 4.3, "unit": "µM"}]}, {"smiles": "O=c1cc(Oc2ccc(F)cc2)ccn1-c1ccc(OCCN2CCCCC2)cc1", "values": [{"measurement": "IC50", "setting": "[4]", "value": "> 1000", "unit": "nM"}]}, {"smiles": "O=c1cc(OCc2ccc3ccccc3c2)ccn1-c1ccc(OCCN2CCCC2)cc1", "values": [{"measurement": "IC50", "setting": "[3]", "value": 175, "unit": "nM"}, {"measurement": "IC50", "setting": "[4]", "value": 7.7, "unit": "nM"}]}, {"smiles": "O=c1cc(OCc2ccccc2Cl)ccn1-c1ccc(OCCN2CCCC2)cc1", "values": [{"measurement": "IC50", "setting": "[4]", "value": 12, "unit": "nM"}]}, {"smiles": "CN1CCCC1COc1ccc(-n2ccc(OCc3ccccc3)cc2=O)cc1", "note": "(stereo not given)", "values": [{"measurement": "IC50", "setting": "[3]", "value": 23, "unit": "nM"}, {"measurement": "IC50", "setting": "[4]", "value": 12, "unit": "nM"}]}]}
